Source: the array DNA melting data of Ke et al. (doi:10.1101/2024.01.08.574731)

Key:
[1] = folding enthalpy; higher = less favourable; fluorescence melt of hairpins on a sequencing array, two-state fit; conditions: sodium 0.088 M
In short: (§1)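 Two-state fits, bootstrapped, provided melting temperature and folding enthalpy from Cy3 fluorescence normalised to pre-quench Cy3 and to control constructs. Library hairpins with annealed Cy3 and quencher oligos were imaged on a sequenced MiSeq flow cell in 50 mM Na-HEPES pH 8.0, 25 mM NaCl, at 2.5 °C intervals up to 60 °C. Four replicates were combined with inverse-variance weighting. A 9.35 °C upward shift was applied to fitted temperatures to match UV melts.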

[2] = melting temperature; fluorescence melt of hairpins on a sequencing array, two-state fit, raised by 9.35 °C to match UV melts; conditions: sodium 0.088 M
In short: as §1

| Sequence | folding enthalpy [1] | Tm [2] |
| --- | --- | --- |
| CGTACCCGGAAACGGACG (((..(((....)))))) | -12.3 kcal/mol | 31.8 °C |
| GTAACGCGAAAGCGATAC (((.(((....))).))) | -24.1 kcal/mol | 51 °C |
| GAATCAGGAAACTGATCC (.(((((....))))).) | -15.4 kcal/mol | 32.6 °C |
| GCTTTCGGAAACGAGAGC (((.(((....))).))) | -47 kcal/mol | 49.1 °C |
| GCGTGTCCGAAAGGACGC (((..(((....)))))) | -9.9 kcal/mol | 50.1 °C |
| CCCTAGAAATAGGG (((((....))))) | -20.7 kcal/mol | 38.2 °C |
| GATCTAGAACTAGATC ((((((....)))))) | -34.2 kcal/mol | 44.9 °C |
| GGAGAGGGAAACCCCTCC ((((.((....)).)))) | -28.6 kcal/mol | 45 °C |
| GATGGGGGAAACCCCACC (.(((((....))))).) | -12.6 kcal/mol | 39.9 °C |
| GCCCAGCGAAAGCTTAGC ((..(((....)))..)) | -8.7 kcal/mol | 32.8 °C |
| GGGTCAGGAAACTGGTCC ((..(((....)))..)) | -30.1 kcal/mol | 39.9 °C |
| GTTCCCGAAAGGGGTAAC ((((((....)))..))) | -12.2 kcal/mol | 29.8 °C |
| GTGGAAGGAAACTCCCAC ((((.((....)).)))) | -36.2 kcal/mol | 38.6 °C |
| GGACCCGAAAGGGCTTCC ((((((....)))..))) | -17 kcal/mol | 40.6 °C |
| GGAGGCGGAAACGCTTCC (((.(((....))).))) | -36.9 kcal/mol | 55.2 °C |
| TTTCGGAAACGAAA (((((....))))) | -18.3 kcal/mol | 40.6 °C |
| GTTGGCGAAAGCCGAAAC ((((((....)))..))) | -8.56 kcal/mol | 38.2 °C |
| GCACTTGGAAACAAGTGC (((((((....))))))) | -34.6 kcal/mol | 67.7 °C |
| GTCCCCGAAAGGGGAGAC ((((((....)))..))) | -8.25 kcal/mol | 54.2 °C |
| GGAGTGGGAAACTGCTCC ((((..(....)..)))) | -31.5 kcal/mol | 44.5 °C |
| GGGAGGCGAAAGCCCCC (((.(((....)))))) | -19.2 kcal/mol | 66.3 °C |
| GTTGCTACGAAAGTAAAC (((..(((....)))))) | -9.44 kcal/mol | 28.6 °C |
| GACTCCGAAAGGAAGGTC ((((((....)))..))) | -22.1 kcal/mol | 38.3 °C |

| Sequence | folding enthalpy [1] | Tm [2] |
| --- | --- | --- |
| GATCGAGGATTCGATC ((((((....)))))) | -36.8 kcal/mol | 57.9 °C |
| GCAAAGCGAAAGCATCGC ((.(.((....)).).)) | -10.8 kcal/mol | 35.4 °C |
| GTAGGCGAAAGCCAGTAC ((((((....)))..))) | -8.17 kcal/mol | 27.4 °C |
| GTAATCGGAAACGATTGC (.(((((....))))).) | -25.6 kcal/mol | 48.2 °C |
| GCTATGCGAAAGCAGAGC (((.(((....))).))) | -49 kcal/mol | 60.6 °C |
| GGGCGTCCGAAAGGACCC (((..(((....)))))) | -13.9 kcal/mol | 57.8 °C |
| GCGGAAGACCGC ((((....)))) | -18.5 kcal/mol | 52.8 °C |
| GTACTCCGAAAGGACTAC (((.(((....))).))) | -14.1 kcal/mol | 33.2 °C |
| GCGATGCCGAAAGGCCGC (((..(((....)))))) | -18 kcal/mol | 59.3 °C |
| GCTGTGGGAAACCGCAGC ((((.((....)).)))) | -44.6 kcal/mol | 60.7 °C |
| GCCGCCGAAAGGCGCGGC ((((((....)))..))) | -11.2 kcal/mol | 69.3 °C |
| GATCCTGCGTAGGATC ((((((....)))))) | -44.2 kcal/mol | 51.4 °C |
| GATCGAGCGCTCGATC ((((((....)))))) | -44 kcal/mol | 62.2 °C |
| GATTGCGAAAGCATGATC ((((((....)))..))) | -11.6 kcal/mol | 36.3 °C |
| GTACGCGGAAACGCATAC (((.(((....))).))) | -19.6 kcal/mol | 39.9 °C |
| GAAGCCCCGAAAGGGTTC (((..(((....)))))) | -14.3 kcal/mol | 36.9 °C |
| GCAGACGGAAACGTCTAC (.(((((....))))).) | -14.1 kcal/mol | 42.7 °C |
| GCACAAGGAAACTCGTGC ((((.((....)).)))) | -31.4 kcal/mol | 43.8 °C |
| GGCGAACCGAAAGGTGCC (((..(((....)))))) | -28.3 kcal/mol | 53.7 °C |
| GCTCTCGAAAGAGTAAGC ((((((....)))..))) | -22.6 kcal/mol | 39.7 °C |
| GATCTCCCCAGAGATC ((((((....)))))) | -42.9 kcal/mol | 55.7 °C |
| GATCCCACAGGGGATC ((((((....)))))) | -33.4 kcal/mol | 61.8 °C |
| GCGAATGCGAAAGCACGC (((..(((....)))))) | -18.9 kcal/mol | 52.3 °C |

| Sequence | folding enthalpy [1] | Tm [2] |
| --- | --- | --- |
| GATCTAACACTAGATC ((((((....)))))) | -24.6 kcal/mol | 36.9 °C |
| GAAGTGGGAAACTACTTC (((((.(....).))))) | -37.4 kcal/mol | 43.1 °C |
| GATCTTGTCTAAGATC ((((((....)))))) | -40.6 kcal/mol | 48.4 °C |
| GAGTTACGAAAGTACCTC (((.(((....))).))) | -24.6 kcal/mol | 40.3 °C |
| GATCTATAAATAGATC ((((((....)))))) | -35.4 kcal/mol | 39.9 °C |
| GTCCTAGCGAAAGCTGAC (((..(((....)))))) | -12.7 kcal/mol | 31.5 °C |
| GGCGGTGGAAACGCTGCC (((.(.(....).).))) | -21.9 kcal/mol | 54.6 °C |
| GCGCGACGAAAGTCACGC (((.(((....))).))) | -36.3 kcal/mol | 68.9 °C |
| GCCATGCGAAAGCACAGC ((..(((....)))..)) | -11.2 kcal/mol | 36.6 °C |
| GTGGGCGAAAGCCCCCAC ((((((....)))..))) | -7.28 kcal/mol | 38.7 °C |
| GACGGAGAAATCCGTC ((((((....)))))) | -38.5 kcal/mol | 59.1 °C |
| GCCTGACGAAAGTCGGC (((.(((....)))))) | -23.2 kcal/mol | 63.1 °C |
| GGCCCTTCGAAAGAAGCC (((..(((....)))))) | -12.6 kcal/mol | 27.3 °C |
| GCATCGCGAAAGCTCTGC (((..((....))..))) | -15.9 kcal/mol | 36.8 °C |
| GCCTCGCGAAAGCTATGC ((.(.((....)).).)) | -4.77 kcal/mol | 15.9 °C |
| GATCCTCGCAAGGATC ((((((....)))))) | -32.6 kcal/mol | 54.8 °C |
| GCGATCGGAAACGACCGC (((.(((....))).))) | -48.9 kcal/mol | 55.5 °C |
| GTTGCCGGAAACGGTAGC (.(.(((....))).).) | -17.2 kcal/mol | 39.7 °C |
| GGATCCGAAAGGACCTCC ((((((....)))..))) | -15.5 kcal/mol | 47.2 °C |
| GATCCTGTAGAGGATC ((((((....)))))) | -36 kcal/mol | 55.5 °C |
| GCGTGCGACGC ((((...)))) | -13.9 kcal/mol | 61 °C |
| GATCTGGGAAACCAGACC (.(((((....))))).) | -16.1 kcal/mol | 38.5 °C |
| GTGTTTGGAAACAAGCAC (((.(((....))).))) | -30.5 kcal/mol | 46.6 °C |

| Sequence | folding enthalpy [1] | Tm [2] |
| --- | --- | --- |
| GATCTCTAGTGAGATC ((((((....)))))) | -36.9 kcal/mol | 50.3 °C |
| GGTCAGGGAAACCTAACC (((.(((....))).))) | -24.6 kcal/mol | 33.6 °C |
| GGACGCGAAAGCGCTCC ((((((....))).))) | -20.5 kcal/mol | 54.9 °C |
| GATCTCCGTAGAGATC ((((((....)))))) | -42 kcal/mol | 55.1 °C |
| GATTCCCCGAAAGGGATC (((..(((....)))))) | -12.2 kcal/mol | 29.2 °C |
| GGATTGGGAAACTAGTCC (((.(.(....).).))) | -23.6 kcal/mol | 27.3 °C |
| GTGCTCGAAAGAGTCAC ((((((....))).))) | -26.7 kcal/mol | 49.7 °C |
| GGGTGTCGAAAGACTCCC (((.(((....))).))) | -42.3 kcal/mol | 58.3 °C |
| GTCTGTCCGAAAGGAGAC (((..(((....)))))) | -15.1 kcal/mol | 31.3 °C |
| GCGATCGAAAGATTACGC ((((((....)))..))) | -30.4 kcal/mol | 42 °C |
| GATCGTCGACACGATC ((((((....)))))) | -43.9 kcal/mol | 52.2 °C |
| GATCGAAGGTCGATC ((((((...)))))) | -25.6 kcal/mol | 50.9 °C |
| GATCACACCGTGATC ((((((...)))))) | -38.5 kcal/mol | 60.6 °C |
| GCTCGTGGAAACGCGAGC (((((.(....).))))) | -47.9 kcal/mol | 63.2 °C |
| GTGATAGAAATATCAC ((((((....)))))) | -32.9 kcal/mol | 46.5 °C |
| GGAGCTGAAAAGCTCC ((((((....)))))) | -37.5 kcal/mol | 68.9 °C |
| GGGTCACGAAAGTGTCCC (((.(((....))).))) | -39.8 kcal/mol | 59.6 °C |
| GGCAGGACGAAAGTCGCC (((..(((....)))))) | -38.2 kcal/mol | 55.4 °C |
| GGCAGAGGAAACTCTACC ((.((((....)))).)) | -23.8 kcal/mol | 38.3 °C |
| GATCTTATTAAGATC ((((((...)))))) | -34 kcal/mol | 45 °C |
| GATCACATGCGTGATC ((((((....)))))) | -38.4 kcal/mol | 57.8 °C |
| GCCCTGCGAAAGCCTGGC (((..((....))..))) | -16.2 kcal/mol | 45.5 °C |
| GTCGGTACGAAAGTAGAC (((..(((....)))))) | -10.7 kcal/mol | 31.9 °C |
